Assay results as given in ChEMBL document CHEMBL5653606 (J Pharmacol Exp Ther, 2011).
The source made the active and inactive calls.

What was measured:
[1] = target: T1, Fatty-acid amide hydrolase 1 (Rattus norvegicus) (UniProt P97612); assay: Inhibition of rat FAAH assessed as kinact/Ki ratio in presence of glutamate dehydrogenase by 384-well format microplate reader assay
T1 sequence (whole entry): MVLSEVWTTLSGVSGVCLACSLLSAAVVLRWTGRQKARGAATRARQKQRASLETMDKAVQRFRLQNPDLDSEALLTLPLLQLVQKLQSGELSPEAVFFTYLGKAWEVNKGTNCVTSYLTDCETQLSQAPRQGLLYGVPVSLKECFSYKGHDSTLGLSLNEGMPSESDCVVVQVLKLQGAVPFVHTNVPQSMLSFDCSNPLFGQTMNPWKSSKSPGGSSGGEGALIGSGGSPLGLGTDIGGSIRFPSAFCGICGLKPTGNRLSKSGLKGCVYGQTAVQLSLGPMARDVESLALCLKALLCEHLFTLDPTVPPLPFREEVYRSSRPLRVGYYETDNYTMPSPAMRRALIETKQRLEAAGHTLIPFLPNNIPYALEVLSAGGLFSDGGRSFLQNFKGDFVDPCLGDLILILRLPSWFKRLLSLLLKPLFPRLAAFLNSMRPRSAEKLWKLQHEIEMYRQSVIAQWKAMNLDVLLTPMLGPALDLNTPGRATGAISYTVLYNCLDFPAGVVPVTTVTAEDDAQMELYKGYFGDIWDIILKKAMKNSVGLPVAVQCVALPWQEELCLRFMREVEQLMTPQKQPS
Summary of the method: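 Purified recombinant FAAH (>95% pure), human or rat. Glutamate dehydrogenase-coupled assay in 384-well format, 50 μl final volume. NAD⁺ formed from ammonia released by oleamide hydrolysis, followed at 340 nm.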

[2] = target: T2, Fatty-acid amide hydrolase 1 (Homo sapiens) (UniProt O00519); assay: Inhibition of FAAH in human brain at 100 uM in presence of FP-rhodamine by competitive activity-based protein profiling method; type: tissue-based
T2 sequence (whole entry): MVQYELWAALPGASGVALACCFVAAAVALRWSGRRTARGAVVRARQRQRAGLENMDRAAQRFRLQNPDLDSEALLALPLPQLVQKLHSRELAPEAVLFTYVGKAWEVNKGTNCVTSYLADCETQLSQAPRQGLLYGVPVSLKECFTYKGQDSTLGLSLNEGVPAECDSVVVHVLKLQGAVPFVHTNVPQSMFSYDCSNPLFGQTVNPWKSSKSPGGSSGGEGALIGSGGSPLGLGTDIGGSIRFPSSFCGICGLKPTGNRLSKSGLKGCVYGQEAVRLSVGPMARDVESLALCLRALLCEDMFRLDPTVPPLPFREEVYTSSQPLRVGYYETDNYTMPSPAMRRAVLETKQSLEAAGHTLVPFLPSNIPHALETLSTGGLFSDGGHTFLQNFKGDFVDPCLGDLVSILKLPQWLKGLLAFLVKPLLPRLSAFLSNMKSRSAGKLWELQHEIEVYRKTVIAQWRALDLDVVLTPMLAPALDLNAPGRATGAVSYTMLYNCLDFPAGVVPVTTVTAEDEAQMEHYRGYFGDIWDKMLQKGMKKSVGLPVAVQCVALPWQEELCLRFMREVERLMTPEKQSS
Summary of the method: (§1)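 Competitive ABPP on human and mouse brain, liver and heart proteomes (membrane and soluble fractions), exposed to compound at 10 or 100 μM or to DMSO. Serine hydrolases were then labeled with FP-rhodamine. Gels were read by fluorescence scanning, and loss of band labeling (FAAH or other hydrolases by kDa) was judged.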

[3] = target: T2, Fatty-acid amide hydrolase 1 (Homo sapiens); assay: Inhibition of FAAH in human brain at 10 uM in presence of FP-rhodamine by competitive activity-based protein profiling method; type: tissue-based; summary of the method: as §1
[4] = target: T2, Fatty-acid amide hydrolase 1 (Homo sapiens); assay: Inhibition of human FAAH assessed as kinact/Ki ratio in presence of glutamate dehydrogenase by 384-well format microplate reader assay
Summary of the method: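 Glutamate dehydrogenase-coupled assay in 384-well format, 50 μl final volume. NAD⁺ formed from ammonia released by oleamide hydrolysis, followed at 340 nm.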

[5] = target: T3, Fatty-acid amide hydrolase 1 (Mus musculus) (UniProt O08914); assay: Inhibition of FAAH in mouse brain at 10 uM in presence of FP-rhodamine by competitive activity-based protein profiling method; type: tissue-based; summary of the method: as §1
T3 sequence (whole entry): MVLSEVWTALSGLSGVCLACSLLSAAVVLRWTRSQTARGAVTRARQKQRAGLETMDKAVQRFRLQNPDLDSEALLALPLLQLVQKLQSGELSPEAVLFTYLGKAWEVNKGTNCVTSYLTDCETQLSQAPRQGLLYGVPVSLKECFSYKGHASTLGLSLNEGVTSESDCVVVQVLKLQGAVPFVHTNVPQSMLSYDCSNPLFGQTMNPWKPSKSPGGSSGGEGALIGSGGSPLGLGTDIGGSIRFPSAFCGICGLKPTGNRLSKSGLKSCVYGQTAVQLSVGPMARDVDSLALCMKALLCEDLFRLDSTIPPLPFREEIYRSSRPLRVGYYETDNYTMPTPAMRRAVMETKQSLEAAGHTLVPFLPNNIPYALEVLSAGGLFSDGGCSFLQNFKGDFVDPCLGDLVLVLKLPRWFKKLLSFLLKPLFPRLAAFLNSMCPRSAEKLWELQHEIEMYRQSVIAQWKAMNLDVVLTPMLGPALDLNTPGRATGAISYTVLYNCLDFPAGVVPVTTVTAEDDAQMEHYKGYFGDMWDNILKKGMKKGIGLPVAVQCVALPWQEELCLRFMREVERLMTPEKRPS

[6] = target: T3, Fatty-acid amide hydrolase 1 (Mus musculus); assay: Inhibition of FAAH in mouse brain at 100 uM in presence of FP-rhodamine by competitive activity-based protein profiling method; type: tissue-based; summary of the method: as §1
Mus musculus [7] = assay: In vivo inhibition of rhodamine-azide tagged FAAH in FAAH knockout mouse liver at 10 mg/kg, ip administered for 2 hrs by CC-ABPP method based in-gel fluorescence scanning analysis; type: functional, organism-based
Summary of the method: (§2)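 Alkyne analog given at 10 mg/kg i.p. to FAAH(+/+) or FAAH(−/−) mice. Animals killed at 2 h. Brain or liver proteomes click-reacted with rhodamine-azide tag, then analyzed by in-gel fluorescence scanning.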

Mus musculus [8] = assay: In vivo inhibition of rhodamine-azide tagged FAAH expressed in mouse brain at 10 mg/kg, ip administered for 2 hrs by CC-ABPP method based in-gel fluorescence scanning analysis; type: functional, organism-based; summary of the method: as §2
Mus musculus [9] = assay: In vivo inhibition of rhodamine-azide tagged FAAH expressed in mouse liver at 10 mg/kg, ip administered for 2 hrs by CC-ABPP method based in-gel fluorescence scanning analysis; type: functional, organism-based; summary of the method: as §2
Rattus norvegicus [10] = assay: Antihyperalgesic activity in CFA induced Sprague-Dawley rat assessed as partial reduction of mechanical allodynia at 3 mg/kg, ip by von frey test; type: functional, organism-based
Summary of the method: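 CFA (150 μl, 1 mg/ml in mineral oil) injected into the plantar hind paw of male Sprague-Dawley rats (200–250 g). On day 5, the CB1 or CB2 antagonist was given at 3 mg/kg i.p. 10 min before testing, alongside a 3 mg/kg p.o. dose of the FAAH inhibitor. Mechanical paw withdrawal thresholds were measured with Von Frey hairs; n = 8 rats/group.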

[11] = target: T2, Fatty-acid amide hydrolase 1 (Homo sapiens); assay: Inhibition of FAAH (unknown origin) assessed as kinact/Ki ratio in presence of glutamate dehydrogenase by 384-well format microplate reader assay
Mus musculus [12] = assay: Antinociceptive activity in C57BL6/J mouse assessed as increase in body temperature at 10 mg/kg, ip administered for 30 mins; type: functional, organism-based
Summary of the method: (§3)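 Tetrad test in male C57BL6/J mice (7 weeks old; n = 8/group). Dosed i.p. at 10 ml/kg in 18:1:1 saline/Emulphor/ethanol, with a vehicle control group. Locomotive activity, thermal nociception (tail-immersion latency), catalepsy (60 s) and body temperature were assessed 30 min postdosing.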

Mus musculus [13] = assay: Antinociceptive activity in C57BL6/J mouse assessed as increase in tail-immersion latency at 10 mg/kg, ip administered for 30 mins; type: functional, organism-based; summary of the method: as §3
Mus musculus [14] = assay: Antinociceptive activity in C57BL6/J mouse assessed as increase in catalepsy at 10 mg/kg, ip administered for 30 mins; type: functional, organism-based; summary of the method: as §3
Mus musculus [15] = assay: Antinociceptive activity in C57BL6/J mouse assessed as reduction in locomotive activity at 10 mg/kg, ip administered for 30 mins; type: functional, organism-based; summary of the method: as §3
[16] = target: T1, Fatty-acid amide hydrolase 1 (Rattus norvegicus); conditions: Sprague-Dawley, dose 10.0 mg/kg, route po
[17] = target: T1, Fatty-acid amide hydrolase 1 (Rattus norvegicus); conditions: Sprague-Dawley, dose 10.0 mg/kg, route po; remark: listed apart in the source
[18] = target: T1, Fatty-acid amide hydrolase 1 (Rattus norvegicus); conditions: Sprague-Dawley, dose 10.0 mg/kg, route po; remark: listed apart in the source
[19] = target: T1, Fatty-acid amide hydrolase 1 (Rattus norvegicus); conditions: Sprague-Dawley, dose 10.0 mg/kg, route po; remark: listed apart in the source
[20] = target: T1, Fatty-acid amide hydrolase 1 (Rattus norvegicus); conditions: Sprague-Dawley, dose 10.0 mg/kg, route po; remark: listed apart in the source
[21] = target: T1, Fatty-acid amide hydrolase 1 (Rattus norvegicus); conditions: Sprague-Dawley, dose 10.0 mg/kg, route po; remark: listed apart in the source
[22] = target: T1, Fatty-acid amide hydrolase 1 (Rattus norvegicus); conditions: Sprague-Dawley, dose 10.0 mg/kg, route po; remark: listed apart in the source
Rattus norvegicus [23] = assay: Antihyperalgesic activity in MIA induced Sprague-Dawley rat assessed as increased joint compression thresholds at 30 mg/kg, po administered twice daily for 3 consecutive days measured after 2 to 4 hrs; type: functional, organism-based; conditions: time 3.0 day
Summary of the method: (§4)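 Male Sprague-Dawley rats (220–270 g), isoflurane-anesthetized, given 2 mg MIA in 0.9% saline (50 μl) intra-articular into the knee. From day 14, oral dosing at 10 ml/kg once daily for 3 days in 4% 2-hydroxypropyl-β-cyclodextrin/1% ethanol in 0.01 M HCl. Celecoxib 30 mg/kg in 0.5% methylcellulose twice daily. Joint compression threshold by digital Randall-Selitto at 2 and 4 h postdose on days 1 and 3; n = 10/group.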

Rattus norvegicus [24] = assay: Antihyperalgesic activity in MIA induced Sprague-Dawley rat assessed as effect on pain behaviour in contralateral knee joint at 0.3 to 3 mg/kg, po administered once daily for 3 consecutive days; type: functional, organism-based; conditions: dose 0.3-3 mg/kg, time 3.0 day; summary of the method: as §4

O=C(Nc1ccccc1)N1CCC(Cc2cnc3ccccc3c2)CC1
Ratio [1]: 104 M⁻¹ s⁻¹

NC(=O)c1cccc(-c2cccc(OC(=O)NC3CCCCC3)c2)c1
inhibition [2]: Active
inhibition [3]: Active
Ratio [4]: 1590 M⁻¹ s⁻¹
inhibition [5]: Active
inhibition [6]: Active

C#CCCCCCCCCCNC(=O)Oc1cccc(-c2cccc(C(N)=O)c2)c1
inhibition (Mus musculus [7]): Active
inhibition (Mus musculus [8]): Active
inhibition (Mus musculus [9]): Active

Cc1c(C(=O)NN2CCCCC2)nn(-c2ccc(Cl)cc2Cl)c1-c1ccc(Cl)cc1
Activity (Rattus norvegicus [10]): inactive

Cc1ccc(Cn2nc(C(=O)N[C@@H]3C(C)(C)[C@@H]4CC[C@@]3(C)C4)cc2-c2ccc(Cl)c(C)c2)cc1
Activity (Rattus norvegicus [10]): inactive

C#CCCCOc1ccc(Oc2cccc(C=C3CCN(C(=O)Nc4cccnn4)CC3)c2)nc1
Ratio [11]: 11900 M⁻¹ s⁻¹
inhibition (Mus musculus [8]): Active
inhibition (Mus musculus [9]): Active

Cc1c(C(=O)c2cccc3ccccc23)c2cccc3c2n1[C@H](CN1CCOCC1)CO3
Activity (Mus musculus [12]): Toxic
Activity (Mus musculus [13]): Toxic
Activity (Mus musculus [14]): Toxic
Activity (Mus musculus [15]): Toxic

COc1ccc2cc([C@H](C)C(=O)O)ccc2c1
inhibition [16]: inactive
inhibition [17]: inactive
inhibition [18]: inactive
inhibition [19]: inactive
inhibition [20]: inactive
inhibition [21]: inactive
inhibition [22]: inactive

Cc1ccc(-c2cc(C(F)(F)F)nn2-c2ccc(S(N)(=O)=O)cc2)cc1
Activity (Rattus norvegicus [23]): Active
Activity (Rattus norvegicus [24]): inactive
